Measurements published in ChEMBL document CHEMBL1221182, “Functional characterization of IRESes by an inhibitor of the RNA helicase eIF4A” (Nat Chem Biol, 2006).
Activity calls are given as the source filed them. No cut-off for these calls is given here.

Assays:
HeLa [1] = assay: Inhibition of protein synthesis in human HeLa cells after 50 mins by [35S]methionine metabolic labeling study; format: functional, cell-based
HeLa [2] = assay: Inhibition of protein synthesis in human HeLa cells at 1 uM by [35S]methionine metabolic labeling study; format: functional, cell-based
HeLa [3] = assay: Inhibition of DNA synthesis in human HeLa cells assessed as [3H] thymidine incorporation at 1 uM by scintillation counting; format: functional, cell-based
HeLa [4] = assay: Inhibition of RNA synthesis in human HeLa cells assessed as [3H] Uridine incorporation at 1 uM by scintillation counting; format: functional, cell-based
HeLa [5] = assay: Inhibition of protein synthesis in human HeLa cells at 1 uM after 60 mins by [35S]methionine metabolic labeling study; format: functional, cell-based
Oryctolagus cuniculus = species on record: Oryctolagus cuniculus; assay: Inhibition of 80S ribosome complex formation in rabbit reticulocyte lysate in presence of 600 uM cyclohexamide assessed as increase in unbound mRNA at 50 uM; format: functional
Summary of the method: (§1)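 ³²P-labelled CAT mRNA was incubated 10 min in wheat germ extract or rabbit reticulocyte lysate. Additions were 600 µM cycloheximide, 1 mM GMP-PNP, and 50 µM compound or vehicle. Mixtures were sedimented through 10–30% glycerol gradients at 200,000g for 3.5 h. Fraction radioactivity was measured by scintillation counting.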

Triticum aestivum = assay: Inhibition of 48S ribosome complex formation in wheat germ extract in presence of 1 mM GMP-PNP assessed as increase in unbound mRNA at 50 uM; format: functional; summary of the method: as §1
[6] = target: Eukaryotic initiation factor 4A-I (Mus musculus, UniProt P60843); assay: Inhibition of eIF4A-mediated cap-dependent protein synthesis in FF-HCV-Ren mRNA transfected Swiss mouse Krebs2 cell extract by [35S]methionine metabolic labeling study
Summary of the method: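 Cell-free translation in Krebs-2 extracts programmed with capped bicistronic FF-HCV-Ren transcript: cap-dependent firefly cistron, HCV IRES-driven renilla cistron. Final mRNA 5 µg ml⁻¹, K⁺ 100 mM, compound titrated. Controls carry a matched final DMSO level. Products labeled with [³⁵S]methionine, separated by 10% SDS-PAGE, and autoradiographed. Luciferase activities are read by luminometer and expressed relative to vehicle reactions.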

[7] = system: Internal ribosome entry site (IRES); assay: Inhibition of HCV IRES-mediated protein synthesis in FF-HCV-Ren mRNA transfected Swiss mouse Krebs2 cell extract at 50 uM by [35S]methionine metabolic labeling study; details: Hepacivirus hominis
Summary of the method: (§2)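 In vitro translation in Krebs-2 extracts programmed with capped bicistronic transcripts at 5 µg ml⁻¹ mRNA and 100 mM K⁺ final. Firefly and renilla luciferase activities read by luminometer. Alternatively, [³⁵S]methionine-labelled products were run on 10% SDS gels and autoradiographed. Control reactions held the same final DMSO level as the compound reactions.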

[8] = target: Eukaryotic initiation factor 4A-I (Oryctolagus cuniculus) (UniProt P29562); assay: Inhibition of eIF4A-mediated cap-dependent protein synthesis in rabbit reticulocyte lysate transfected with FF-HCV-Ren mRNA by [35S]methionine metabolic labeling study
Summary of the method: (§3)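 Rabbit reticulocyte lysate or wheat germ extract translations were run to kit instructions. Control reactions carried the same final DMSO concentration as the compound-containing reactions.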

[9] = target: Eukaryotic initiation factor 4A (Triticum aestivum) (UniProt P41378); assay: Inhibition of eIF4A-mediated cap-dependent protein synthesis in wheat germ extract transfected with FF-HCV-Ren mRNA by [35S]methionine metabolic labeling study; summary of the method: as §3
Escherichia coli = assay: Inhibition of eIF4A-mediated cap-dependent protein synthesis in Escherichia coli S30 extract transfected with FF-HCV-Ren mRNA at 50 uM by [35S]methionine metabolic labeling study
[10] = target: Eukaryotic initiation factor 4A-I (Homo sapiens) (UniProt P60842); assay: Inhibition of eIF4A interaction with mRNA cap structure in presence of 0.6 mM m7 GDP at 50 uM by chemical cross-linking assay
Summary of the method: (§4)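 Oxidized ³²P cap-labelled CAT mRNA was chemically cross-linked in reactions with 0.9 mM ATP. Protein sources were 1 µg recombinant eIF4A_I, 0.7 µg native eIF4F, or an initiation factor preparation. Competitors were 0.6 mM m⁷GDP or GDP; compound was 50 µM. Samples were RNase A-treated, resolved by SDS-PAGE, and autoradiographed.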

[11] = target: Eukaryotic translation initiation factor 4B (Homo sapiens) (UniProt P23588); assay: Inhibition of eIF4B interaction with mRNA cap structure in presence of 0.6 mM m7GDP at 50 uM by chemical cross-linking assay; summary of the method: as §4
[12] = target: Eukaryotic translation initiation factor 4E (Homo sapiens) (UniProt P06730); assay: Inhibition of eIF4E interaction with mRNA cap structure in presence of 0.6 mM m7 GDP at 50 uM by chemical cross-linking assay; summary of the method: as §4
[13] = target: Eukaryotic initiation factor 4A-I (Homo sapiens) (UniProt P60842); assay: Inhibition of eIF4A RNA-dependent ATPase activity assessed as rate of ATP hydrolysis
Summary of the method: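 Recombinant murine eIF4A_I (4.5 µg) was expressed in E. coli BL21(DE3) and purified by Ni-NTA and Q-Sepharose. It was incubated with 1 µM [γ-³²P]ATP and 2.5 µM poly(U). Hydrolysis was quantified by phosphorimager. Rate was plotted against compound concentration relative to 0.5% DMSO.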

[14] = target: Eukaryotic initiation factor 4A-I (Homo sapiens) (UniProt P60842); assay: Inhibition of eIF4A-mediated helicase activity by helicase assay
Summary of the method: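 Helicase assay used the RNA-1/11 duplex with 0.4 µM recombinant eIF4A_I and 1 mM ATP. Products were separated on gels, dried, and exposed to film at -80 °C for 12 h.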

[15] = Inhibition of DED1-mediated helicase activity by helicase assay
Summary of the method: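 Helicase assay used the RNA-1/11 duplex with 25 nM Ded1p and 1 mM ATP. Products were separated on gels, dried, and exposed to film at -80 °C for 12 h.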

[16] = target: Eukaryotic initiation factor 4A-I (Mus musculus) (UniProt P60843); assay: Inhibition of eIF4A-mediated cap-dependent translation in Swiss mouse Krebs2 extract transfected with bicistronic mRNA by [35S]methionine metabolic labeling study; summary of the method: as §2
Nucleic Acid [17] = assay: Inhibition of polio virus IRES-mediated translation in Swiss mouse Krebs2 extract transfected with bicistronic mRNA by [35S]methionine metabolic labeling study; details: Enterovirus C; summary of the method: as §2
Nucleic Acid [18] = assay: Inhibition of EMCV IRES-mediated translation in Swiss mouse Krebs2 extract transfected with bicistronic mRNA by [35S]methionine metabolic labeling study; details: Encephalomyocarditis virus; summary of the method: as §2
Nucleic Acid [19] = assay: Inhibition of CrPV IRES-mediated translation in Swiss mouse Krebs2 extract transfected with bicistronic mRNA by [35S]methionine metabolic labeling study; summary of the method: as §2
HeLa [20] = assay: Growth inhibition of human HeLa cells at 80 nM after 24 hrs; format: functional, cell-based
[21] = target: Eukaryotic initiation factor 4A-I (Mus musculus) (UniProt P60843); assay: Inhibition of eIF4A-mediated cap-dependent protein synthesis in Swiss mouse Krebs2 extract transfected with FF-HCV-Ren mRNA in presence of recombinant eIF4AIf by [35S]methionine metabolic labeling study
Summary of the method: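 Krebs-2 translation programmed with FF-HCV-Ren mRNA at 5 µg ml⁻¹ mRNA and 100 mM K⁺ final. Conditions were 0.4 µM compound or 0.004% DMSO, with or without 2.2 µM recombinant eIF4A_If. [³⁵S]methionine products were resolved by SDS-PAGE and autoradiographed. Translational efficiency was taken relative to luciferase from vehicle controls. Three experiments; s.e.m.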

HeLa [22] = assay: Disruption of polyribosmes in human HeLa cells at 1 uM after 20 mins; format: functional, cell-based
[23] = target: Eukaryotic initiation factor 4A-I (Homo sapiens) (UniProt P60842); assay: Inhibition of eIF4A RNA binding activity in presence of 0.6 mM m7GDP at 50 uM; summary of the method: as §4
[24] = target: Eukaryotic translation initiation factor 4E (Homo sapiens) (UniProt P06730); assay: Inhibition of eIF4E RNA binding activity in presence of 0.6 mM m7GDP at 50 uM; summary of the method: as §4
[25] = target: Eukaryotic initiation factor 4A-I (Homo sapiens) (UniProt P60842); assay: Inhibition of eIF4A binding to 32p cap-labeled mRNA at 50 uM; summary of the method: as §4
Nucleic Acid [26] = assay: Inhibition of PTV-1 IRES-mediated translation in Swiss mouse Krebs2 extract transfected with bicistronic mRNA by [35S]methionine metabolic labeling study; details: Porcine teschovirus 1; summary of the method: as §2
[27] = target: Eukaryotic initiation factor 4A-I (Homo sapiens) (UniProt P60842); assay: Induction of eIF4A to [alpha-32P]ATP cross linking relative to control
Summary of the method: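 [α-³²P]ATP (2.5 µCi) was UV cross-linked to 1 µg recombinant eIF4A_I or 0.7 µg native eIF4F, with 0.5% DMSO or 50 µM compound. Samples were run on SDS-PAGE and autoradiographed at -70 °C for 12 h. Four experiments.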

Chain of Eukaryotic initiation factor 4A-I (P60843 whole entry): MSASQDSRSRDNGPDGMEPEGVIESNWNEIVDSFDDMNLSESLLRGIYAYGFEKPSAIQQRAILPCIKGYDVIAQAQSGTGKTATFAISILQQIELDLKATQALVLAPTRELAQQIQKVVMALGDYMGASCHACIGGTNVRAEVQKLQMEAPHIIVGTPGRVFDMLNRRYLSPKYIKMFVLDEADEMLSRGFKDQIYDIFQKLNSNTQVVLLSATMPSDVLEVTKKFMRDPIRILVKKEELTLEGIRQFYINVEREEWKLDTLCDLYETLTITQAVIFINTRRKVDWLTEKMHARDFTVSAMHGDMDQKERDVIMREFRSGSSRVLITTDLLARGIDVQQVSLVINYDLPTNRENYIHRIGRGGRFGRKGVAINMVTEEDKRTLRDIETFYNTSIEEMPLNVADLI
Chain of Eukaryotic initiation factor 4A-I (Homo sapiens) (P60842 whole entry): as the sequence (P60843 whole entry) above
Chain of Eukaryotic translation initiation factor 4E (Homo sapiens) (P06730 whole entry): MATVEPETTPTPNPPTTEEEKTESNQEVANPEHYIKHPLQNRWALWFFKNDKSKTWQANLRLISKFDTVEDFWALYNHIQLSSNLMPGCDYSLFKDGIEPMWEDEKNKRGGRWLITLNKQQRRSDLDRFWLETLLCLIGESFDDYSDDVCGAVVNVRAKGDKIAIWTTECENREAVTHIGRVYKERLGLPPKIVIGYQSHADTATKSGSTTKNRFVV
Chain of Eukaryotic initiation factor 4A-I (Mus musculus) (P60843 whole entry): as the sequence (P60843 whole entry) above
Chain of Eukaryotic initiation factor 4A (Triticum aestivum) (P41378 whole entry): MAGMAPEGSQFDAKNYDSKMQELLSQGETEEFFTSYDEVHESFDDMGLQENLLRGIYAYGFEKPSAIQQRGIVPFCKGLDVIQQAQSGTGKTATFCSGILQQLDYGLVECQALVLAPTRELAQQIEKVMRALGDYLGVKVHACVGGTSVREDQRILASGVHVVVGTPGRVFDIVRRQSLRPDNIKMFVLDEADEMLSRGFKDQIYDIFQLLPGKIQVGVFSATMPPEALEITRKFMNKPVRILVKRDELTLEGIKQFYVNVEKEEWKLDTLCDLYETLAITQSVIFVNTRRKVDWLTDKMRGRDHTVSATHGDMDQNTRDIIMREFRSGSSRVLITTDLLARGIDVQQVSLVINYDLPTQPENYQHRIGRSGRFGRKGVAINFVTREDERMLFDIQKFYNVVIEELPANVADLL
Chain of Eukaryotic translation initiation factor 4B (Homo sapiens) (P23588 whole entry): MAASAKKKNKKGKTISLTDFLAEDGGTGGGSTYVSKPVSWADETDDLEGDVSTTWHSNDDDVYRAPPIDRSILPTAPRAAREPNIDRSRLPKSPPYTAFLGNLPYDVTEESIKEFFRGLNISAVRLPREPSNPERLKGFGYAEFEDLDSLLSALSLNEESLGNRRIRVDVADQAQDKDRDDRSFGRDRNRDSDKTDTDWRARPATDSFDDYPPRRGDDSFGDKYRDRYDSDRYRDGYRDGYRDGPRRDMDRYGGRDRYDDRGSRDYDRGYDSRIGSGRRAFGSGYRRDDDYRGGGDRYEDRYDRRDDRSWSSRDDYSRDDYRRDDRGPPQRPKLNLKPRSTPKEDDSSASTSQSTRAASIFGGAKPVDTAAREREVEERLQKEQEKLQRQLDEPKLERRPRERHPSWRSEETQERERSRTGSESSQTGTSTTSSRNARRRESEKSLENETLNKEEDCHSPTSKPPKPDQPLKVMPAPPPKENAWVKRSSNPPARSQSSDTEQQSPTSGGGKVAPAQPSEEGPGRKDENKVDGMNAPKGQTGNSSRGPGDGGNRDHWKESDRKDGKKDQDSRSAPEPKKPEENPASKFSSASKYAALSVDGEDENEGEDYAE
Chain of Eukaryotic initiation factor 4A-I (Oryctolagus cuniculus) (P29562 whole entry): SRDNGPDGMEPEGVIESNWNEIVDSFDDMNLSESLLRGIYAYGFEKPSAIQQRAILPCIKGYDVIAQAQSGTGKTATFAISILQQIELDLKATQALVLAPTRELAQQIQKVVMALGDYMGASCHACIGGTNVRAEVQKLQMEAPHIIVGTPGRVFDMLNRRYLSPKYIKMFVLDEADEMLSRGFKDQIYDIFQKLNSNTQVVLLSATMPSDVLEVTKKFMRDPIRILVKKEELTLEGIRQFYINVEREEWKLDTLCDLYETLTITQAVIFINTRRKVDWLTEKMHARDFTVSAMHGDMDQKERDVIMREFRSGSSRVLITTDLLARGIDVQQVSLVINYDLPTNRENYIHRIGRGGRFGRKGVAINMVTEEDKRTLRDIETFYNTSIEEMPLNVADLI

## C[C@H]1C[C@@]2(O[C@H]3C[C@H]4[C@@H]5CC[C@H]6C[C@H](O)CC[C@]6(C)[C@H]5[C@@H](O)C[C@]4(C)[C@H]3[C@@]2(C)O)OC1(C)C [HIPPURISTANOL]
HeLa [1]
  inhibition: Active
HeLa [2]
  inhibition: Active
HeLa [3]
  inhibition: Active
HeLa [4]
  inhibition: Active
HeLa [5]
  inhibition: Active
Oryctolagus cuniculus
  inhibition: Active
Triticum aestivum
  inhibition: Active
[6]
  IC50: 0.4 µM
[7]
  inhibition: inactive
[8]
  inhibition: Active
[9]
  inhibition: Active
Escherichia coli
  inhibition: Active
[10]
  inhibition: Active
[11]
  inhibition: Active
[12]
  inhibition: inactive
[13]
  inhibition: Active
[14]
  inhibition: Active
[15]
  inhibition: inactive
[16]
  inhibition: Active
Nucleic Acid [17]
  inhibition: Active
Nucleic Acid [18]
  inhibition: Active
Nucleic Acid [19]
  inhibition: inactive
HeLa [20]
  inhibition: Active
[21]
  inhibition: Active
HeLa [22]
  inhibition: Active
[23]
  inhibition: Active
[24]
  inhibition: inactive
[25]
  inhibition: Active
Nucleic Acid [26]
  inhibition: Active
[27]
  fold change (FC): 2

## C[C@H]1C[C@]2(O[C@H]3C[C@H]4[C@@H]5CC[C@H]6C[C@H](O)CC[C@]6(C)[C@H]5C(=O)C[C@]4(C)[C@H]3[C@@]2(C)O)OC1(C)C
[6]
  IC50: > 100 µM

## CC(=O)O[C@@H]1CC[C@@]2(C)[C@@H](CC[C@@H]3[C@@H]2[C@@H](O)C[C@@]2(C)[C@H]3C[C@@H]3O[C@@]4(C[C@H](C)C(C)(C)O4)[C@](C)(O)[C@@H]32)C1
[6]
  IC50: 10 µM

## C[C@H]1C[C@@]2(O[C@H]3C[C@H]4[C@@H]5CC[C@H]6C[C@H](O)[C@H](OC(=O)CCCC(=O)O)C[C@]6(C)[C@H]5[C@@H](O)C[C@]4(C)[C@H]3[C@@]2(C)O)OC1(C)C
[6]
  IC50: 2.6 µM

## C[C@H]1C[C@@]2(O[C@H]3C[C@H]4[C@@H]5CC[C@H]6C[C@H](O)CC[C@]6(C)[C@H]5C(=O)C[C@]4(C)[C@H]3[C@@]2(C)O)OC1(C)C
[6]
  IC50: 9 µM

## C[C@H]1C[C@@]2(O[C@H]3C[C@H]4[C@@H]5CC[C@H]6CC(=O)CC[C@]6(C)[C@H]5C(=O)C[C@]4(C)[C@H]3[C@@]2(C)O)OC1(C)C
[6]
  IC50: 52 µM

## C[C@H]1C[C@]2(O[C@H]3C[C@H]4[C@@H]5CC[C@H]6C[C@H](O)[C@H](OC(=O)CCCC(=O)O)C[C@]6(C)[C@H]5[C@@H](O)C[C@]4(C)[C@H]3[C@@]2(C)O)OC1(C)C
[6]
  IC50: 35 µM

## C[C@H]1C[C@@]2(O[C@H]3C[C@H]4[C@@H]5CC[C@H]6C[C@H](O)[C@H](O)C[C@]6(C)[C@H]5[C@@H](O)C[C@]4(C)[C@H]3[C@@]2(C)O)OC1(C)C
[6]
  IC50: 1.7 µM

## CC(=O)O[C@@H]1C[C@@]2(C)[C@@H](CC[C@@H]3[C@@H]2[C@@H](O)C[C@@]2(C)[C@H]3C[C@@H]3O[C@]4(C[C@H](C)C(C)(C)O4)[C@](C)(O)[C@@H]32)C[C@@H]1O [EPIHIPPURIN 1]
[6]
  IC50: > 100 µM

## C[C@H]1C[C@]2(O[C@H]3C[C@H]4[C@@H]5CC[C@H]6C[C@H](O)[C@H](O)C[C@]6(C)[C@H]5[C@@H](O)C[C@]4(C)[C@H]3[C@@]2(C)O)OC1(C)C
[6]
  IC50: 19 µM
